In the library only some 2.6% were active in any assay of this set; here they are far more common.
ASAP1 inh = blocks human ASAP1-stimulated Arf1 GTP hydrolysis; Q9ULH1; GDP FP detection; inhibition, % at 16.5 µM; 360,000 tested, 0.19% active; in the data active = inhibition above about 25%;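 note: 0% = vehicle with enzyme and substrate and 100% = no enzyme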
ARFGAP1 inh = inhibits rat ARF GTPase activating protein 1; Q62848; Arfgap1-stimulated ARF1 GTP hydrolysis, GDP FP detection; inhibition, % at 16.5 µM; 360,000 tested, 0.26% active;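 active = inhibition above a per-plate limit, mean inhibition of low control wells plus 3 SD, cut at about 25% in these data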;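 note: 0% = DMSO wells with enzyme and 100% = wells lacking Arfgap1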
Target sequence (Q62848 1-136 limits assumed): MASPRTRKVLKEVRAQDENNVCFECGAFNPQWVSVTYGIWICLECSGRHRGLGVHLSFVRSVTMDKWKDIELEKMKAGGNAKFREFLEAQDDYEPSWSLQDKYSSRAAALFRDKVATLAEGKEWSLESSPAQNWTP
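Material: rat Arfgap1 catalytic domain, aa 1-136; also added: human ARF1(Δ1-17)-GTP substrate; compound dosing: one concentration, 16.5 µM, DMSO 1.26%; incubation: GTP hydrolysis reaction 2 h at 25 °C; measured by: Tracer-displacement fluorescence polarization with EDTA stop, 620/688 nm; evaluation: % inhibition from polarization; repeats: one replicate per compound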
esBAF inh = SWI/SNF esBAF complex inhibition. 350,000 tested, 2% active. reporter increase, % at 12.5 µM. AID 602393. mouse ES cells, Bmi1-luciferase knock-in reporter, 24 h; 100% = twice the neutral-well signal; in the data active = activation above about 40%; inconclusive = no clear call, values can overlap the other calls;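 note: 0% = median of the plate's neutral control wells and 100% = double that signal; a rise in the Bmi1 reporter signal indicates esBAF inhibition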
SMARCA2 act = increases SMARCA2 function in MMTV reporter cells; MG213 cells, MMTV-luciferase reporter, dexamethasone, overnight; activation, % at 9.1 µM; 370,000 tested, 1% active; in the data active = activation above about 7.8%;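 note: 0% = vehicle wells and 100% = reference activator wells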
* = called active by the depositor; ? = inconclusive; / = no result shown.

SMILES	ASAP1 inh	ARFGAP1 inh	esBAF inh	SMARCA2 act
Cc1ccc(C(=O)Nc2nnc(NC(=S)Nc3ccccc3)s2)cc1	8	9	56*	2
CCc1ccc(C#CC2=CC(=O)CC(C)(C)C2)cc1	12	-4	61*	2
COc1cc(OC)cc(-c2noc(-c3csc([C@@H]4C[C@H](O)[C@@H](CO)O4)n3)n2)c1	-10	9	48*	2
CC(=O)c1cccc(NC(=S)NC(=O)c2ccc(C)cc2Cl)c1	4	1	60*	3
CC(C)NC(=O)N(C)C[C@H]1OCCCC[C@@H](C)Oc2ccc(NC(=O)NC3CCCCC3)cc2C(=O)N([C@H](C)CO)C[C@@H]1C	/	/	3	/
CC(=O)Nc1ccc(NC(=O)/C=C/c2ccc3c(c2)OCO3)cc1	0	4	/	1
c1ccc(OCCNc2ccn3nc(-c4ccco4)cc3n2)cc1	0	3	48*	7
O=C(N[C@@H]1CC[C@@H](CCn2cc(C3(O)CCCC3)nn2)O[C@@H]1CO)C1CCOCC1	/	/	-7	/
CC(=O)Nc1ccc2c(c1)CCc1ccccc1-2	-14	15	7	1
COc1cccc(NC(=O)C2Cc3ccccc3CN2C(=O)c2ccco2)c1 (configuration not stated)	-4	8	57*	6
CC(C)C#Cc1ccc2c(c1)O[C@H](CN(C)C(=O)c1ccccn1)[C@H](C)CN([C@H](C)CO)S2(=O)=O	/	/	9	/
N/C(=N\OC(=O)c1ccoc1)c1ccc(Br)cc1	-8	3	44*	7.8*
Cc1ccccc1-c1ccc(C(=O)Nc2cccc(F)c2)o1	6	8	45*	5
C[C@@H]1CN([C@H](C)CO)C(=O)Cc2cc(NS(=O)(=O)c3ccc(F)cc3)ccc2O[C@@H]1CN(C)Cc1ccc(Cl)c(Cl)c1	/	/	5	/
CCCC(=O)Nc1ccc(NC(=O)c2ccco2)cn1	2	8	18	3
CCc1ccc(NC(=O)C(=S)NC2CCCCC2)cc1	8	1	30	4
CCN(CC)CCCN(Cc1cc2cc3c(cc2[nH]c1=O)OCO3)C(=S)Nc1ccccc1OC	-2	12	1	2
CCOC(=O)c1cnc2ccc(C)cc2c1Sc1ccccc1	0	-12	54*	4
O=[N+]([O-])c1cccc(-c2ccc(SCc3ccccn3)nn2)c1	-6	15	42*	2
CCc1cccc2c(C(=O)COC(=O)c3ccc(O)cc3)c[nH]c12	12	-3	49*	-1
O=C(N/N=C/c1cccc(OCc2ccccc2)c1)c1cccs1	-1	3	46*	0
COc1ccc(C2=Nc3ccccc3NC(=O)C2N(C(=O)c2cnc(C)cn2)c2ccc(N3CCOCC3)cc2)cc1 (configuration not stated)	-4	3	48*	-2
Cc1ccc(Cc2nc(-c3cccnc3)no2)cc1	6	5	8	4
COc1ccc(S(=O)(=O)Nc2ccc3c(c2)C(=O)N([C@@H](C)CO)C[C@H](C)[C@@H](CN(C)C(=O)Nc2c(C)noc2C)OCCCC[C@H](C)O3)cc1	/	/	0	/
O=C1NC[C@H](c2ccccc2)OC(=O)[C@@H](Cc2ccc(F)cc2)C/C=C\C[C@H]1CC(=O)N(CCO)Cc1ccccc1	-4	-5	45*	-1
SMILES	ASAP1 inh	ARFGAP1 inh	esBAF inh	SMARCA2 act
CO[C@@H]1CN(C)C(=O)c2ccc(NS(=O)(=O)c3ccc(C)cc3)cc2OC[C@H](C)N(C(=O)NC(C)C)C[C@H]1C	/	/	-3	/
CO[C@H]1CN(C)C(=O)c2cc(NC(=O)c3ccccc3F)ccc2OC[C@@H](C)N(CC2CC2)C[C@H]1C	/	/	0	/
CCOCc1nnc(NC(=O)c2ccc(OC)cc2)s1	1	8	53*	-2
O=C(CCCC(=O)c1ccc(F)cc1)c1ccc(F)cc1	10	-11	55*	2
Cc1cccc(NC(=O)c2onc3c2CCCC3)n1	5	2	/	2
C[C@@H]1CN([C@H](C)CO)C(=O)c2cc(C#CC(C)(C)O)cnc2O[C@H]1CN(C)Cc1ccccn1	/	/	-4	/
CCOC(=O)c1cnc2ccc(C)cc2c1Sc1ccc(F)cc1	12	10	32	3
C[C@H]1CN([C@@H](C)CO)C(=O)c2cc(/C=C/c3ccccc3)cnc2O[C@H]1CN(C)C(=O)CN1CCOCC1	/	/	3	/
NC(=O)c1cccc(-c2coc3c(C(=O)NCc4ccccc4)cccc23)c1	14	14	50*	0
COc1ccc(NC(=O)N(C)C[C@H]2Oc3c(NC(=O)c4ccncc4)cccc3C(=O)N([C@@H](C)CO)C[C@H]2C)cc1	/	/	-1	/
Cc1ccc(S(=O)(=O)N(C)C[C@H]2Oc3ccc(NC(=O)NC4CCCCC4)cc3CC(=O)N([C@H](C)CO)C[C@@H]2C)cc1	/	/	-3	/
COc1ccc(NC(=O)N(C)C[C@H]2Oc3ccc(NC(=O)c4ccncc4)cc3C(=O)N([C@@H](C)CO)C[C@@H]2C)cc1	/	/	-5	/
Cc1cc(C)c2c(N)c(C(=O)NNC(=O)c3ccccc3)sc2n1	4	-5	66*	8
Cc1cc(NC(=O)c2ccc3[nH]c(C)c(C)c3c2)ccn1	2	12	40	3
